Laboratory results from article PMC6218015 (ACS Chemical Biology, 2017).

Columns and labels:
untagged ATAD2 BD = molecular target: T1, untagged ATAD2 BD (Homo sapiens, UniProt Q6PL18); assay: Size exclusion chromatography; type: binding; details: molar ratio 1:1
T1 sequence (Q6PL18 981-1108): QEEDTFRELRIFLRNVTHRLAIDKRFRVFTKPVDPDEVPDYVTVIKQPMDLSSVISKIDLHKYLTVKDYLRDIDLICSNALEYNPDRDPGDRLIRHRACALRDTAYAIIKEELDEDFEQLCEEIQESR

GST-ATAD2 BD = molecular target: T2, GST-ATAD2 BD (Homo sapiens, UniProt Q6PL18); assay: Microscale thermophoresis; type: binding; details: MST
T2 sequence (Q6PL18 981-1108): T1 sequence (Q6PL18 981-1108)
Procedure, shortened: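 Fluorescence-labeled GST-ATAD2 incubated with vehicle or increasing test compound concentrations. Thermophoresis traces recorded in real time. Averaged steady-state MST signals plotted against dose and fitted to a 1:1 binding model to derive KD.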

tag-free ATAD2 = molecular target: T3, tag-free ATAD2 (Homo sapiens, UniProt Q6PL18); assay: Native mass spectrometry; type: binding; details: 10 μM ATAD2 BD, 5 μM compound
T3 sequence (Q6PL18 981-1108): T1 sequence (Q6PL18 981-1108)

[1] = test system: ATAD2 target genes in MCF7 cells; assay: Gene expression study with quantitative PCR; type: cell-based; details: MCF7, 24 h, up to 6.67 µM
Permeability = type: in vitro ADME; details: Caco-2 assay
[2] = test system: other members of the BD family; assay: TSA bromodomain selectivity panel; type: binding; details: 10 μM
Procedure, shortened: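 Thermal shift assay across the bromodomain family. Melting curves of each bromodomain were acquired with 10 μM test compound or with vehicle. Compound effects were taken from the melting-curve comparison and mapped onto the bromodomain phylogenetic tree.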

ATAD2 = molecular target: T4, ATAD2 (Homo sapiens, UniProt Q6PL18); assay: BROMOscan; type: binding
T4 sequence (Q6PL18 981-1108 limits assumed): T1 sequence (Q6PL18 981-1108)

[3] = molecular target: T5, GFP-tagged full-length wild type ATAD2 in MCF7 cells (Homo sapiens, UniProt Q6PL18); assay: Fluorescence recovery after photobleaching; type: cell-based
T5 sequence (Q6PL18 1-1390): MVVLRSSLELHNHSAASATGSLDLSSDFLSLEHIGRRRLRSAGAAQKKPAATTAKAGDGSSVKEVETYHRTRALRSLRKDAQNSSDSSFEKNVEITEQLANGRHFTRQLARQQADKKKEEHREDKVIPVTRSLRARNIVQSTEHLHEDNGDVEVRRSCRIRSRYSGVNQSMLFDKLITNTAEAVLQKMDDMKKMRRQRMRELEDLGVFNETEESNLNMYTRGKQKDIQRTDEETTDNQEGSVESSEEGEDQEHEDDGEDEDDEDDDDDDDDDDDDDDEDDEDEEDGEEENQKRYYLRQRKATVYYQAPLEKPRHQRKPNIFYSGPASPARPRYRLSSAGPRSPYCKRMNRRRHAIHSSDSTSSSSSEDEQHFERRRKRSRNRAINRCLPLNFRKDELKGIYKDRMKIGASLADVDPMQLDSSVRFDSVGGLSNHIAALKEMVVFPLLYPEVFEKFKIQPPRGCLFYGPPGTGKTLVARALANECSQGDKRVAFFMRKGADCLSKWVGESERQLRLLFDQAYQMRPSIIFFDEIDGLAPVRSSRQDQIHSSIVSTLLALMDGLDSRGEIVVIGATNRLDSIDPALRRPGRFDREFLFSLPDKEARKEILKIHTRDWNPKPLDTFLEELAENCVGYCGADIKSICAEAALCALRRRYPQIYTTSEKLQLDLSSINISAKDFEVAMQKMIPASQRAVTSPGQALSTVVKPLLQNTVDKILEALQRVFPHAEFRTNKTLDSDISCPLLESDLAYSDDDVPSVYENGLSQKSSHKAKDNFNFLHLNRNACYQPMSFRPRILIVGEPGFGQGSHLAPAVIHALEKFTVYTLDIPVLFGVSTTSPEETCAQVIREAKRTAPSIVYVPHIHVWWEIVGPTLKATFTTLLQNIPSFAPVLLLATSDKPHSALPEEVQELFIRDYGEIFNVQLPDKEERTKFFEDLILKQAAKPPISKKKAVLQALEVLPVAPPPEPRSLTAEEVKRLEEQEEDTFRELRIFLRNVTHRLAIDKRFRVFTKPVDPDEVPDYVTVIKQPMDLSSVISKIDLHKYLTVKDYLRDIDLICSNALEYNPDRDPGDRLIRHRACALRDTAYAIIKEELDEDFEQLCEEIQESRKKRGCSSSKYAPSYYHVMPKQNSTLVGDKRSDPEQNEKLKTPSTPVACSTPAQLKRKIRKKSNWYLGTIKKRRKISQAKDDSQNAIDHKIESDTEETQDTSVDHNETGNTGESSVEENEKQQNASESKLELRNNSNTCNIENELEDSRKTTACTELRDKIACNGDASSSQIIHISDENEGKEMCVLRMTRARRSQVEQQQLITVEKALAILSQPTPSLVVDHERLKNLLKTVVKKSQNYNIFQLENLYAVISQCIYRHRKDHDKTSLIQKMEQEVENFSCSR
Procedure, shortened: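 MCF7 cells transfected with GFP-tagged full-length wild-type ATAD2; BD-mutant and ATPase-mutant constructs run as comparators. Cells treated with 1 μM test compound for 1 h, then a defined area photobleached. Half fluorescence recovery time measured in the bleached area from at least 15 cells per group, reported as mean with standard error of the mean.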

[4] = test system: HMEC nontransformed mammary epithelial cells; assay: Growth inhibition of nontransformed cells; type: cell-based; details: HMEC vs MCF7 and MDA-MB-231
[5] = molecular target: T6, FLAG tagged ATAD2 (342 - 1390) (Homo sapiens, UniProt Q6PL18); assay: AlphaScreen, ATAD2 construct including the ATPase domain; type: binding; details: larger ATAD2 construct including the ATPase domain
T6 sequence (Q6PL18 342-1390): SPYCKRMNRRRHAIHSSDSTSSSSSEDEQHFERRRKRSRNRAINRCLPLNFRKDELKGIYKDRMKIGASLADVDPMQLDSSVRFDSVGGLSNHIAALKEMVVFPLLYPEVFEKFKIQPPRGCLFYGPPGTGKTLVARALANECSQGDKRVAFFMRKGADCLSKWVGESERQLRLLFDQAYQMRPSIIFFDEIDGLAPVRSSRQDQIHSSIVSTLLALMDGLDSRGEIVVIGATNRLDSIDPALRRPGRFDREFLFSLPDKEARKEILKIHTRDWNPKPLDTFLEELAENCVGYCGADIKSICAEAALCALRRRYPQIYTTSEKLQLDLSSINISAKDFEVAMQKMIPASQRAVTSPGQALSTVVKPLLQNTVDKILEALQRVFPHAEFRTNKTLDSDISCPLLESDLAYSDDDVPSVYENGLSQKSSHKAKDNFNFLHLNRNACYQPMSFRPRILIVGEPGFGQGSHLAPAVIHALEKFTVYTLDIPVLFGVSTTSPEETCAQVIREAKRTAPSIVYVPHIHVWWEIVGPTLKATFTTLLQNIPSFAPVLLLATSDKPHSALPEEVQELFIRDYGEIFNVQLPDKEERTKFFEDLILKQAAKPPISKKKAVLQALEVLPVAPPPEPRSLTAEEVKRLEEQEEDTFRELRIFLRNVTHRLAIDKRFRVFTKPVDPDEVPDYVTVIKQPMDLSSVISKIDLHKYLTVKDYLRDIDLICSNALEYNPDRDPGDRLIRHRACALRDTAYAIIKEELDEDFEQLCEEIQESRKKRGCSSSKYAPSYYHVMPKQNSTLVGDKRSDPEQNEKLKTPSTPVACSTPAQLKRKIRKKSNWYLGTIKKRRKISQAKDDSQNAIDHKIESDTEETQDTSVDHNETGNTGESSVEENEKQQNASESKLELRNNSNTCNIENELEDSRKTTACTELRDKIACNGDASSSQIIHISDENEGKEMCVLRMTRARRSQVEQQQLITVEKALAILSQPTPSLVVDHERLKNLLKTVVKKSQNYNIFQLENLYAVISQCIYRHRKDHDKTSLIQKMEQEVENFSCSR
Procedure, shortened: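 Binding competition between ATAD2 and an acetylated histone H4 peptide, read by AlphaScreen over increasing test compound concentrations. Signals were normalized, plotted against dose and fitted to a four-parameter logistic equation to give potency.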

panel of 354 kinases = assay: Kinase panel overall; type: biochemical, human
His-ATAD2 BD = molecular target: T7, His-ATAD2 BD (Homo sapiens, UniProt Q6PL18); assay: AlphaScreen binding competition assay, tetra-acetylated H4 peptide
T7 sequence (Q6PL18 981-1108): T1 sequence (Q6PL18 981-1108)
Procedure, shortened: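 Competition for binding of acetylated histone H4 N-terminal peptides to the ATAD2 bromodomain, titrated with increasing test compound. TR-FRET read-out for mono- and tetra-acetylated peptides; AlphaScreen read-out for the tetra-acetylated peptide. Normalized signals plotted against compound dose and fitted to a four-parameter logistic equation to obtain IC50.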

## COc1cc(Cl)c(C(=O)N[C@@H](CN[C@H]2CC[C@@H](N)CC2)Cc2ccc(C#N)cc2)cc1-c1ccc(CN[C@H](C)c2ccc(C)cc2)o1 [BAY-850]
Untagged ATAD2 BD
  ATAD2 dimerisation in SEC elution profile: compound-induced shift from the ATAD2-monomer to ATAD2-dimer form
GST-ATAD2 BD
  Kd: 85 nM
tag-free ATAD2
  binding to ATAD2 by native MS: one BAY-850 molecule binds to an ATAD2 dimer
[1]
  expression of ATAD2 target genes: did not affect the expression
Permeability
  permeability: moderate permeability
[2]
  effect on thermal stability of other BD family members: not observed for other members of the BD family
ATAD2
  Kd: 115 nM
[3]; FRAP, MCF7
  concentration of maximal on-target cellular activity: 1 µM
[3]; MCF7 cells, 1 μM for 1 h, mean ± SEM
  Recovery t1/2: 6.3 ± 1.2 s
[4]
  growth inhibition of nontransformed vs cancer cells: similarly active on the nontransformed and cancer cells
[5]
  inhibition of tetra-acetylated H4 peptide binding: inhibited tetra-acetylated H4 peptide binding
Panel of 354 kinases
  inhibitory activity in kinase panel: no inhibitory activity
His-ATAD2 BD
  IC50: 157 nM
